Results: ChEMBL document CHEMBL4699622, “Structural and Functional Study of the Klebsiella pneumoniae VapBC Toxin-Antitoxin System, Including the Development of an Inhibitor That Activates VapC” (J Med Chem, 2020)
The source made the active and inactive calls. The calls are words filed in the database; no cut-off is given here. Residues, ends and D or L forms follow the SMILES beside them.

What was measured:
Klebsiella pneumoniae [1] = experiment: Binding affinity to Klebsiella pneumoniae MGH78578 N-terminal His6-tagged VapC expressed in Escherichia coli BL21(DE3) assessed as increase in RNAase activity measured after 1 hr using fluorophore-labelled RNA by spectrofluorimetric method
Summary of the method: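 Free VapC (10 μM) was stripped of metals with 10 mM EDTA, then exchanged into purification buffer with 10 mM Mg²⁺. It was incubated without the VapB partner, with 40 U RNase inhibitor, in 20 mM HEPES pH 7.5 and 400 mM NaCl with quenched fluorophore-labelled RNA (5 pM final). Fluorescence was followed for 1 h at ex 490/em 520 nm.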

[2] = Binding affinity to Klebsiella pneumoniae MGH78578 N-terminal His6-tagged VapC expressed in Escherichia coli BL21(DE3) by isothermal titration calorimetry
Summary of the method: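 Isothermal titration calorimetry was run at 25 °C with VapC, quantified by A280. Background was subtracted and the data were fitted to a single-site binding model.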

[3] = Inhibition of Klebsiella pneumoniae MGH78578 N-terminal His6-tagged VapB/C expressed in Escherichia coli BL21(DE3) protein-protein interaction assessed as activation of VapC-mediated RNAase activity measured after 1 hr using fluorophore-labelled RNA by spectrofluorimetric method
Summary of the method: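 Small molecule (1, 3.16 and 10 μM) was added to 10 μM VapBC complex. The complex was EDTA-stripped and Mg²⁺-reloaded, with 40 U RNase inhibitor, in 20 mM HEPES pH 7.5 and 400 mM NaCl with 5 pM final quenched RNA. RNase fluorescence was monitored for 1 h at ex 490/em 520 nm. Activity was expressed relative to free VapC. Screening was done in triplicate.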

Klebsiella pneumoniae [4] = experiment: Inhibition of Klebsiella pneumoniae MGH78578 N-terminal His6-tagged VapB/C expressed in Escherichia coli BL21(DE3) protein-protein interaction assessed as activation of VapC-mediated RNAase activity at 100 uM measured after 1 hr using fluorophore-labelled RNA by spectrofluorimetric method
Summary of the method: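 Peptide (100 μM) was added to purified VapBC complex (10 μM), pretreated with 10 mM EDTA and then 10 mM Mg²⁺. The reaction used 40 U RNase inhibitor, 20 mM HEPES pH 7.5, 400 mM NaCl and 5 pM final fluorophore/quencher RNA. RFU from released VapC was read over 1 h at ex 490/em 520 nm. Mean of three independent replicates ± SD.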

Structure (SMILES): NC(=O)NC(=O)CCN1CCC(C(=O)c2ccc(O)cc2)CC1
- Activity (Klebsiella pneumoniae [1]): inactive
- Kd [2]: 22 nM
- IC50 [3]: 420 nM

Structure (SMILES): CCC1Oc2cc(S(=O)(=O)N3CCCC(C(=O)Nc4ccc(F)cc4)C3)c(C)cc2NC1=O (configuration not stated)
- Activity (Klebsiella pneumoniae [1]): inactive
- Kd [2]: 22 nM
- IC50 [3]: 400 nM

Structure (SMILES): CC[C@H](C)[C@H](NC(=O)[C@H](CC(C)C)NC(=O)[C@@H](NC(=O)[C@H](CC(N)=O)NC(=O)[C@@H](NC(=O)[C@@H](N)CC(=O)O)[C@@H](C)O)[C@@H](C)CC)C(=O)N[C@@H](CC(=O)O)C(=O)N[C@@H](CC(C)C)C(=O)N[C@@H](Cc1ccccc1)C(=O)O (H-DTNILIDLF-OH)
- inhibition (Klebsiella pneumoniae [4]): Active

Structure (SMILES): CC[C@H](C)[C@H](NC(=O)[C@H](CC(C)C)NC(=O)[C@@H](NC(=O)[C@H](CC(N)=O)NC(=O)[C@@H](NC(=O)[C@@H](N)CC(=O)O)[C@@H](C)O)[C@@H](C)CC)C(=O)N[C@@H](CC(=O)O)C(=O)N[C@@H](CC(C)C)C(=O)N[C@@H](Cc1ccccc1)C(=O)N[C@@H](CO)C(=O)O (H-DTNILIDLFS-OH)
- inhibition (Klebsiella pneumoniae [4]): Active

Structure (SMILES): CSCC[C@H](NC(=O)CN)C(=O)N[C@@H](CCC(=O)O)C(=O)N[C@@H](C)C(=O)N[C@@H](C)C(=O)N[C@@H](CCCNC(=N)N)C(=O)N[C@@H](CCC(N)=O)C(=O)N[C@@H](CC(C)C)C(=O)O (H-GMEAARQL-OH)
- Activity (Klebsiella pneumoniae [1]): Active

Structure (SMILES): CSCC[C@H](NC(=O)CN)C(=O)N[C@@H](CCC(=O)O)C(=O)N[C@@H](C)C(=O)N[C@@H](CCC(N)=O)C(=O)N[C@@H](CCCNC(=N)N)C(=O)N[C@@H](CCC(N)=O)C(=O)N[C@@H](CC(C)C)C(=O)O (H-GMEAQRQL-OH)
- Activity (Klebsiella pneumoniae [1]): Active
- Kd [2]: 170 nM
- inhibition (Klebsiella pneumoniae [4]): Active

Structure (SMILES): CSCC[C@H](NC(=O)CN)C(=O)N[C@@H](CCC(=O)O)C(=O)N[C@@H](Cc1ccc(O)cc1)C(=O)N[C@@H](C)C(=O)N[C@@H](CCCNC(=N)N)C(=O)N[C@@H](CCC(N)=O)C(=O)N[C@@H](CC(C)C)C(=O)O (H-GMEYARQL-OH)
- Activity (Klebsiella pneumoniae [1]): Active
- Kd [2]: 150 nM
- inhibition (Klebsiella pneumoniae [4]): Active

Structure (SMILES): CSCC[C@H](NC(=O)CN)C(=O)N[C@@H](CCC(=O)O)C(=O)N[C@@H](Cc1ccc(O)cc1)C(=O)N[C@@H](CCC(N)=O)C(=O)N[C@@H](CCCNC(=N)N)C(=O)N[C@@H](CCC(N)=O)C(=O)N[C@@H](CC(C)C)C(=O)O (H-GMEYQRQL-OH)
- Activity (Klebsiella pneumoniae [1]): Active
- Kd [2]: 110 nM
- inhibition (Klebsiella pneumoniae [4]): Active

Structure (SMILES): CSCC[C@H](NC(=O)CN)C(=O)N[C@@H](CCC(=O)O)C(=O)N[C@@H](Cc1ccc(O)cc1)C(=O)N[C@@H](CCC(N)=O)C(=O)N[C@@H](CCCNC(=N)N)C(=O)N[C@@H](CCC(N)=O)C(=O)N[C@@H](CC(C)C)C(=O)N[C@@H](CCCNC(=N)N)C(=O)O (H-GMEYQRQLR-OH)
- Activity (Klebsiella pneumoniae [1]): Active

Structure (SMILES): CSCC[C@H](NC(=O)CN)C(=O)N[C@@H](CCC(=O)O)C(=O)N[C@@H](Cc1ccc(O)cc1)C(=O)N[C@@H](CCC(N)=O)C(=O)N[C@@H](CCCNC(=N)N)C(=O)N[C@@H](CCC(N)=O)C(=O)N[C@@H](CC(C)C)C(=O)N[C@@H](CCCNC(=N)N)C(=O)N[C@@H](CCCCN)C(=O)O (H-GMEYQRQLRK-OH)
- Activity (Klebsiella pneumoniae [1]): Active

Structure (SMILES): CC[C@H](C)[C@H](NC(=O)[C@H](CC(C)C)NC(=O)[C@@H](NC(=O)[C@H](CC(N)=O)NC(=O)[C@@H](N)[C@@H](C)O)[C@@H](C)CC)C(=O)N[C@@H](CC(=O)O)C(=O)N[C@@H](CC(C)C)C(=O)N[C@@H](Cc1ccccc1)C(=O)O (H-TNILIDLF-OH)
- inhibition (Klebsiella pneumoniae [4]): Active

Structure (SMILES): CC[C@H](C)[C@H](NC(=O)[C@H](CC(C)C)NC(=O)[C@@H](NC(=O)[C@H](CC(N)=O)NC(=O)[C@@H](N)[C@@H](C)O)[C@@H](C)CC)C(=O)N[C@@H](CC(=O)O)C(=O)N[C@@H](CC(C)C)C(=O)N[C@@H](Cc1ccccc1)C(=O)N[C@@H](CO)C(=O)O (H-TNILIDLFS-OH)
- inhibition (Klebsiella pneumoniae [4]): Active
